The results in this text go back to ChEMBL document CHEMBL4043184, “The design and synthesis of a novel compound of berberine and baicalein that inhibits the efficacy of lipid accumulation in 3T3-L1 adipocytes” (Bioorg Med Chem, 2017).

pIC50: −log10 of the molar value. Active and inactive are the calls of the source. The rule behind the calls is not given here.

The subject of data set [1] is 3T3-L1. Nature of the data set: Cytotoxicity against mouse 3T3L1 cells assessed as reduction in cell viability incubated for 48 hrs by CCK8 assay. The class given is cell-based. To be noted: for pIC50: Mus musculus, 3T3-L1, 48 h; for Activity: mouse, 3t3-l1, 48 h. The method, boiled down:
(§1)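 3T3-L1 preadipocytes (maintained in DMEM/10% calf serum, 37 °C, 5% CO2) seeded 5×10^3 cells/well in 96-well plates, grown 24 h, then exposed to 1.25–80 µM for 48 h; controls 0.1% DMSO. CCK8 added for 2 h at 37 °C, absorbance at 450 nm. IC50 by logit method; n = 6 plates, ≥3 experiments.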
For orientation: Tetrazolium assays rely on reduction of a dye to a coloured formazan, in cell work by metabolically active cells.

Data set [2] deals with 3T3-L1. The data set can be described thus: Cytotoxicity against mouse 3T3L1 cells assessed as reduction in cell viability at <5 uM incubated for 48 hrs by CCK8 assay. Type of data set: cell-based. The settings on record: 3t3-l1, 48 h. In outline:
as §1

The subject of data set [3] is 3T3-L1. Nature of the data set: Inhibition of lipid accumulation in mouse 3T3L1 cells at 2.5 to 5 uM incubated for 48 hrs by Oil Red O staining based spectrophotometry. Type of data set: functional, cell-based. The method, boiled down: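 Mature 3T3-L1 adipocytes (IBMX/DEX/insulin-differentiated, day 10) after 48 h treatment fixed in 10% buffered formalin 30 min, stained with diluted Oil Red O 1 h at room temperature, washed with 60% isopropanol, dye eluted with isopropanol, absorbance read at 510 nm; expressed as percent intracellular lipid.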

Data set [4] deals with 3T3-L1. The data set can be described thus: Inhibition of triglyceride content in mouse 3T3L1 cells at 2.5 uM incubated for 48 hrs by triglyceride GPO-POD assay. The class given is functional. To be noted: 3T3-L1, 48 h. The method, boiled down:
(§2)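 Differentiated 3T3-L1 adipocytes treated 0, 2.5 or 5 µM for 48 h; lysates heated 70 °C for 10 min, centrifuged, supernatant mixed with GPO-POD working reagent 10 min at 37 °C, absorbance at 550 nm. TG normalized to BCA protein; 0.1% DMSO controls; mean ± SD of ≥3 experiments.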

Data set [5] concerns 3T3-L1. Nature of the data set: Inhibition of triglyceride content in mouse 3T3L1 cells at 5 uM incubated for 48 hrs by triglyceride GPO-POD assay. Type of data set: functional. The settings on record: 3T3-L1, 48 h. The method, boiled down: as §2
Data set [6] deals with 3T3-L1. The data set can be described thus: Induction of AMPK mRNA expression in mouse 3T3L1 cells at 5 uM incubated for 48 hrs by qPCR method. The class given is functional, cell-based. In outline: (§3)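 Mature 3T3-L1 adipocytes (confluent cells induced 3 days with 0.5 mmol/L IBMX, 1.0 µmol/L DEX, 10 mg/L insulin, then insulin 2 days, used ~day 10) treated 0, 2.5 or 5 µM for 48 h. Total RNA extracted, qPCR, normalized to β-actin; DMSO 0.1% controls; mean ± SD, three independent experiments.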

Data set [7] concerns 3T3-L1. The data set can be described thus: Induction of Atgl mRNA expression in mouse 3T3L1 cells at 2.5 and 5 uM incubated for 48 hrs by qPCR method. The class given is functional, cell-based. The method, boiled down: as §3
In general terms: Real-time PCR tracks product formation cycle by cycle.

Data set [8] relates to 3T3-L1. The data set can be described thus: Effect on Hsl mRNA expression in mouse 3T3L1 cells at 2.5 and 5 uM incubated for 48 hrs by qPCR method. Type of data set: functional, cell-based. The method, boiled down: as §3
Data set [9] relates to 3T3-L1. The data set can be described thus: Suppression of lipogenesis associated gene expression in mouse 3T3L1 cells assessed as reduction in Srebp-1c mRNA expression incubated for 48 hrs by qPCR method. Type of data set: functional, cell-based. In outline:
as §3

The test system of data set [10] is 3T3-L1. The data set can be described thus: Suppression of lipogenesis associated gene expression in mouse 3T3L1 cells assessed as reduction in Fasn mRNA expression at 5 uM incubated for 48 hrs by qPCR method. The class given is functional, cell-based. In outline:
as §3

The test system of data set [11] is 3T3-L1. Nature of the data set: Suppression of lipogenesis associated gene expression in mouse 3T3L1 cells assessed as reduction in Scd1 mRNA expression at 2.5 and 5 uM incubated for 48 hrs by qPCR method. Type of data set: functional, cell-based. In outline:
as §3

In data set [12] the test system is 3T3-L1. Nature of the data set: Suppression of lipogenesis associated gene expression in mouse 3T3L1 cells assessed as reduction in Acc mRNA expression at 2.5 and 5 uM incubated for 48 hrs by qPCR method. Type of data set: functional, cell-based. In outline:
as §3

Data set [13] concerns 3T3-L1. The data set can be described thus: Cytotoxicity against mouse 3T3L1 cells assessed as reduction in cell viability at 1.25 to 5 uM incubated for 48 hrs by CCK8 assay. The class given is cell-based. To be noted: 3t3-l1, 48 h. The method, boiled down: as §1
Data set [14] concerns 3T3-L1. The data set can be described thus: Cytotoxicity against mouse 3T3L1 cells assessed as reduction in cell viability at >10 uM incubated for 48 hrs by CCK8 assay. The class given is cell-based. To be noted: 3t3-l1, 48 h. In outline:
as §1

Data set [15] deals with 3T3-L1. Nature of the data set: Cytotoxicity against mouse 3T3L1 cells assessed as reduction in cell viability at […] incubated for 48 hrs by CCK8 assay. To be noted: 3t3-l1, 48 h. The class given is cell-based.
The test system of data set [16] is 3T3-L1. The data set can be described thus: Reduction in Hsl mRNA expression in mouse 3T3L1 cells at 2.5 uM incubated for 48 hrs by qPCR method. The class given is functional, cell-based. The method, boiled down:
as §3

For data set [17], the system named is 3T3-L1. Nature of the data set: Cytotoxicity against mouse 3T3L1 cells assessed as reduction in cell viability at 20 uM incubated for 48 hrs by CCK8 assay. The settings on record: 3t3-l1, 48 h. The class given is cell-based. In outline:
as §1

Usually pIC50 stands for −log10 of the IC50, conventionally taken in molar units. One may read the inhibition as the relative decrease from the control value, in per cent. Regarding `COc1ccc2cc3[n+](cc2c1OCCCCCCOc1c(O)cc2oc(-c4ccccc4)cc(=O)c2c1O)CCc1cc2c(cc1-3)OCO2`, the pIC50 in the data set with 3T3-L1 [1] is 5.03. Moreover, the Activity entry with 3T3-L1 [1] was “Dose-dependent effect”; with 3T3-L1 [2] it was “Non-Toxic”. Besides, the inhibition entry in the data set on 3T3-L1 [3], in the data set on 3T3-L1 [10], in the data set on 3T3-L1 [11] and in the data set on 3T3-L1 [12] was “Active” throughout. The molecule further returned an inhibition at 2.5 µM with 3T3-L1 [4] of 27.3%. This molecule gave an inhibition at 5 µM in the data set with 3T3-L1 [5] of 37.4%. Moreover, the result with 3T3-L1 [6] and in the data set on 3T3-L1 [7] was Active. Moreover, the result in the data set with 3T3-L1 [8] was inactive. Further, the inhibition result in the data set with 3T3-L1 [9] is “Dose-dependent effect”.

Take `O=c1cc(-c2ccccc2)oc2cc(O)c(O)c(O)c12` [BAICALEIN]: the pIC50 in the data set on 3T3-L1 [1] is 4.53. Further, the Activity result in the data set with 3T3-L1 [1] is given as “Dose-dependent effect”; in the data set with 3T3-L1 [13], “Non-Toxic”; in the data set with 3T3-L1 [14], “Toxic”; in the data set with 3T3-L1 [15], “Non-Toxic”. The outcome with 3T3-L1 [6], with 3T3-L1 [7] and with 3T3-L1 [16] was Active. Moreover, in the data set on 3T3-L1 [9], the inhibition result was “Dose-dependent effect”. Further, the inhibition entry in the data set with 3T3-L1 [10] and in the data set with 3T3-L1 [11] was “Active” each time.

For `COc1ccc2cc3[n+](cc2c1OC)CCc1cc2c(cc1-3)OCO2` [BERBERINE], in the data set with 3T3-L1 [1], the pIC50 is 4.66. Besides, the Activity result is on record as “Dose-dependent effect” in the data set on 3T3-L1 [1] and 45% in the data set on 3T3-L1 [17]. For the same molecule, the outcome in the data set with 3T3-L1 [7] and in the data set with 3T3-L1 [16] was Active. Further, the inhibition entry in the data set with 3T3-L1 [9] is “Dose-dependent effect”. Besides, the inhibition result with 3T3-L1 [10] and in the data set on 3T3-L1 [11] was “Active” in each case.
